The target in assay [1] is T1, Retinoic acid receptor alpha (Homo sapiens, UniProt P10276).
T1 sequence (P10276 whole entry): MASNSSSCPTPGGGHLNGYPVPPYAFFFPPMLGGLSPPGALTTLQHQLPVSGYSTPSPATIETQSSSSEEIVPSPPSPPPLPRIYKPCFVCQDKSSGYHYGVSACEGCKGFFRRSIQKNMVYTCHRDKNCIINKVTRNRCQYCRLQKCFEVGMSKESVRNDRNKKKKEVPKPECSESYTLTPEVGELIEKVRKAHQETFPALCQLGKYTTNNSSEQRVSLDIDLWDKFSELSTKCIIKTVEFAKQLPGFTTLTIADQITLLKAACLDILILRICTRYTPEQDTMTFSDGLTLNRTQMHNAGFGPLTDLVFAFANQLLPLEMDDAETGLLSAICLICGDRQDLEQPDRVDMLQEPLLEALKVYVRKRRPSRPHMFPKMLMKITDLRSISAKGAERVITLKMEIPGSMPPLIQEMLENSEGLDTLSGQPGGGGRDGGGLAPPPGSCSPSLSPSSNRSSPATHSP
Nature of the assay: Transcriptional activation in CV-1 cells expressing RAR-alpha receptor. The format is cell-based. The essentials: (§1)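 CV-1 cells co-transfected by calcium phosphate with receptor expression plasmid, luciferase reporter MTV-TREp-LUC (two TRE-palindromic copies; RAR assays), β-galactosidase internal control plasmid and pGEM carrier. Incubated 40 h with or without various retinoid concentrations. Luciferase read in extracts, normalized to β-galactosidase. Triplicate. Activity normalized to 9-cis-retinoic acid; EC50 = concentration giving 50% maximal response.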

Assay [2] addresses T2, Retinoic acid receptor beta (Homo sapiens, UniProt P10826).
T2 sequence (P10826 whole entry): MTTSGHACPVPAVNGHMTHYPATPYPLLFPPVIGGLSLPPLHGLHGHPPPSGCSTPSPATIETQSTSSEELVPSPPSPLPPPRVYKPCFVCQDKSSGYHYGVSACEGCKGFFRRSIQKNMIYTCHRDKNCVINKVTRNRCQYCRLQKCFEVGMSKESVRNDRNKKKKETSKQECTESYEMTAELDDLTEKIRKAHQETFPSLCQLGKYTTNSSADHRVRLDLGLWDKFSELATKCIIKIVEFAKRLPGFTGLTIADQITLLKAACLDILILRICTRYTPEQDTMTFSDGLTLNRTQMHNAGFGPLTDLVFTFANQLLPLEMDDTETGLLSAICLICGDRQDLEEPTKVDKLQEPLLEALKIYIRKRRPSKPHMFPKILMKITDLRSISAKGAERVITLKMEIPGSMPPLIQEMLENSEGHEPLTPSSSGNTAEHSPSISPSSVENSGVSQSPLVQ
Nature of the assay: Transcriptional activation in CV-1 cells expressing RAR-beta receptor. The format is cell-based. The essentials:
as §1

Assay [3] deals with T3, Retinoic acid receptor RXR-alpha (Homo sapiens, UniProt P19793).
T3 sequence (P19793 whole entry): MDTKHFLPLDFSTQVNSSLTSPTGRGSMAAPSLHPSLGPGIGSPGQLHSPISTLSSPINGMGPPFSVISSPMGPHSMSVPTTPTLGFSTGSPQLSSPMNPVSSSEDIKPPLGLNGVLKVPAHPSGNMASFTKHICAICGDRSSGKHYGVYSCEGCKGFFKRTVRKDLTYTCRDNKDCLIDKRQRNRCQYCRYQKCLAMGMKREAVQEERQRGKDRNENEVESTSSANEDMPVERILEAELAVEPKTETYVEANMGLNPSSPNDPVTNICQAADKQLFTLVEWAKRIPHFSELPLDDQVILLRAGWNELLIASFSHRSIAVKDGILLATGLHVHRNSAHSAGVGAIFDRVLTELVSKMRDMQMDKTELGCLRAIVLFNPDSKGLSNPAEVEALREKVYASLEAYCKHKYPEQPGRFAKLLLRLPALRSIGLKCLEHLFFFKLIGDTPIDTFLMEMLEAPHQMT
In words: Transcriptional activation in CV-1 cells expressing RXR-alpha receptor;not active.

Assay [4] has as its target T4, Retinoic acid receptor gamma (Homo sapiens, UniProt P13631).
T4 sequence (P13631 whole entry): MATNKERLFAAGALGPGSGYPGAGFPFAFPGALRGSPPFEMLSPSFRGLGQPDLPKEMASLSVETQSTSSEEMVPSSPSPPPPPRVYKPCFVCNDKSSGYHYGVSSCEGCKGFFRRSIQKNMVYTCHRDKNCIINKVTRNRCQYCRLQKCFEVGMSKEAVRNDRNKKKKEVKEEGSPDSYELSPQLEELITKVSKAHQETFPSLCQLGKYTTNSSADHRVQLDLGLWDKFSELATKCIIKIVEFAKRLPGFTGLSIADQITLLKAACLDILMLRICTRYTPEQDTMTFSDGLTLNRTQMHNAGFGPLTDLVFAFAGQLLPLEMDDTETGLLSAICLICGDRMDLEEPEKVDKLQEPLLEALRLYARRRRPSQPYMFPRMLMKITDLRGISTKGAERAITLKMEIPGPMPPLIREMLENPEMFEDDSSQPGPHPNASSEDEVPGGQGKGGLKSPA
In words: Transcriptional activation in CV-1 cells expressing RAR-gamma receptor. The class given is cell-based. The essentials:
as §1

Assay [5] concerns the target T3, Retinoic acid receptor RXR-alpha. Nature of the assay: Transcriptional activation in CV-1 cells expressing RXR-alpha receptor.
The target in assay [6] is T1, Retinoic acid receptor alpha. Nature of the assay: Transcriptional activation in CV-1 cells expressing RAR-alpha receptor; Not active. The format is cell-based. The method in brief:
as §1

One may read the EC50 as the concentration giving half of the maximal effect. The low end stands for an effect from little substance, the high end for a need for much substance. For the compound `C/C(=C\c1ccc(C(=O)O)cc1)c1ccc2c(c1)C(C)(C)CO2`, the EC50 in assay [1] was 2300 nM; in assay [2], 320 nM; in assay [3] it was “Not Active”; in assay [4], 460 nM.
As for `CC(/C=C/C=C(\C)c1ccc2c(c1)C(C)(C)CO2)=C\C(=O)O`, the EC50 is 800 nM in assay [1], 770 nM in assay [2], 2800 nM in assay [5] and 230 nM in assay [4].
As for `C/C(=C\c1ccc(C(=O)O)cc1)c1ccc2c(c1)C(C)(C)CCO2`, the EC50 is 1100 nM in assay [1], 190 nM in assay [2], “Not Active” in assay [3] and 200 nM in assay [4].
For `COC(=O)c1ccc(/C=C(\C)c2ccc3c(c2)C(C)(C)CO3)cc1`, the EC50 entry was “Not Active” in assay [6], 430 nM in assay [2], “Not Active” in assay [3] and 400 nM in assay [4].
Regarding `COC(=O)c1ccc(/C=C(\C)c2ccc3c(c2)C(C)(C)CCO3)cc1`, the EC50 in assay [1] was 1100 nM; in assay [2] it was 140 nM; in assay [3], “Not Active”; in assay [4], 330 nM.
As to `CC(/C=C/C=C(\C)c1ccc2c(c1)C(C)(C)CS2)=C\C(=O)O`, the EC50 in assay [1] worked out at 1000 nM; in assay [2], 1200 nM; in assay [5], 2600 nM; in assay [4], 8 nM.
As for `COC(=O)c1ccc(/C=C(\C)c2ccc3c(c2)C(C)(C)CCS3)cc1`, the EC50 in assay [1] was 620 nM; in assay [2] it was 110 nM; in assay [3], “Not Active”; in assay [4], 84 nM.
As to `CC(/C=C/C=C(\C)c1ccc2c(c1)C(C)(C)CCO2)=C\C(=O)O`, the EC50 in assay [1] was found to be 740 nM; in assay [2], 72 nM; in assay [5], 2800 nM; in assay [4], 39 nM.
Take `CC(/C=C/C=C(\C)c1ccc2c(c1)C(C)(C)CCS2)=C\C(=O)O`: the EC50 in assay [1] was determined as 1400 nM; in assay [2], 43 nM; in assay [5], 2700 nM; in assay [4], 12 nM.
Regarding `C/C(=C\c1ccc(C(=O)O)cc1)c1ccc2c(c1)C(C)(C)CS2`, the EC50 in assay [1] was 420 nM; in assay [2] it was 18 nM; in assay [3] it was “Not Active”; in assay [4], 30 nM.

For the origin of these results see ChEMBL document CHEMBL1131106, “Synthesis and characterization of heteroarotinoids demonstrate structure specificity relationships” (J Med Chem, 1998).
